Publication PMC2151523 (The Journal of General Physiology, 2006)
“And” between values parts separate entries of the source, which are not always exact repeats. Equal entries are not always repeated. Where two headings read alike, the source gives them in different places. Blank lines part the entries; values can stand above or below the molecule they belong to.

What was measured:
[1] = biological target: T1, bovine rod CNGA1 channels (Bos taurus, UniProt Q00194); type: biochemical; details: for δ (Woodhull fit, best-fit): four blockers in the same patch (Fig. 4 C)
T1 sequence (Q00194 1-690): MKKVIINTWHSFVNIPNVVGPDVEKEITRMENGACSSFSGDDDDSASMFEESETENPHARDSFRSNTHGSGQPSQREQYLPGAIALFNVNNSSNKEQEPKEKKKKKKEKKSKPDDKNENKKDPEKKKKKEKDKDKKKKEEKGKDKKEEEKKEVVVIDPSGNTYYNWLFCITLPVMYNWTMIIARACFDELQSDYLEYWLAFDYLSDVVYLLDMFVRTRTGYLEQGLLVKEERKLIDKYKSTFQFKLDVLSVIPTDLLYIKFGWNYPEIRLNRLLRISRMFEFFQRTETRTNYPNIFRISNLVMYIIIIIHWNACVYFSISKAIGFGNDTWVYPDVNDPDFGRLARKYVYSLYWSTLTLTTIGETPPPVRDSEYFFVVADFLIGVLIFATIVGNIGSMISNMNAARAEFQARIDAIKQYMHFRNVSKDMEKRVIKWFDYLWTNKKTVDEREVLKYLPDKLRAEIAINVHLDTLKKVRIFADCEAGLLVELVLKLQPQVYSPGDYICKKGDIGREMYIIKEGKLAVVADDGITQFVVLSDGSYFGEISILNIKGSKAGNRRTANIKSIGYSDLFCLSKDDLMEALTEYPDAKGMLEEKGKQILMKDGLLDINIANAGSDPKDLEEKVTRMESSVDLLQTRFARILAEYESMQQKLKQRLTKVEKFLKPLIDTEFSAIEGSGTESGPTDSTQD
Procedure, shortened: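 Inside-out patches from HEK293 cells expressing bovine rod CNGA1. Bath and pipette solution: 160 mM NaCl, 1 mM EGTA, 1 mM EDTA, 10 mM HEPES, pH 7.4. Currents were elicited with 1 mM cGMP by steps from −80 to +80 mV in 20 mV increments from a 0 mV holding potential. Records without cGMP were subtracted, and blocker was added to the bath. Block was read 10–40 s after exchange, at the end of the +80 mV pulse. KD and n came from a Hill fit. δ came from Woodhull fits of per-voltage KD and was averaged over 10 patches. Comparisons were made in the same patch and bracketed by controls.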

[2] = tested on: 391C cysteine-less CNGA1 channels; type: biochemical, bovine; details: for modification rate open state versus closed state: average rates (Fig. 11 D)
Procedure, shortened: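 391C channels were expressed in Xenopus oocytes and recorded 3–5 d after cRNA injection. Solutions contained 120 mM NaCl, 1 mM EGTA, 1 mM EDTA, 10 mM HEPES, pH 7.4. MTS reagent was applied for 2 s at 0 mV, with 2 mM cGMP (open state) or without it (closed state). Current was then monitored by a 50-ms step to +80 mV in 2 mM cGMP. Each value is the mean of at least three experiments.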

CNGA1 channel = biological target: T2, CNGA1 channel (Bos taurus, UniProt Q00194); test: Single channel recordings of blockade, inside-out patches; type: biochemical, bovine; details: +70 mV, 2 mM cGMP
T2 sequence (Q00194 1-690): T1 sequence (Q00194 1-690)
Procedure, shortened: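 Single-channel recordings were made in inside-out patches with 7–10 MΩ pipettes at +70 mV with saturating 2 mM cGMP. Signals were sampled at 20 kHz, Bessel-filtered at 5 kHz, then digitally filtered at 2 kHz. Amplitude histograms (40 s of record) were fitted with two Gaussians. Open dwell-time distributions were fitted with two exponentials. τ2 was normalised to its blocker-free value, and its dose response was fitted with a Hill equation.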

CNGA1 channels [3] = details: cited from earlier work
391C CNGA1 channels = test: Cd2+ inhibition in the closed state and its slowing by blocker; type: biochemical, bovine
Kv channels = details: cysteine at valine of PVP region; ref Liu et al., 1997; cited from earlier work
CNGA1 channels [4] = details: ref Flynn and Zagotta, 2001; cited from earlier work
[5] = read-out: average KD0, 0 mV, average of several patches
[6] = 500 μM reagent, estimated from τ

SMILES: CC[N+](CC)(CC)CCCSS(C)(=O)=O [MTS-PtrEA]
time constant τ of modification, open state ([2]; 500 μM reagent, 2 mM cGMP): 5.7 ± 0.3 s | time constant τ of modification, closed state ([2]; 500 μM reagent, absence of cGMP): 27 ± 1 s | modification rate, closed state [2, 6]: 74 M⁻¹ s⁻¹ | modification rate, open state [2, 6]: 351 M⁻¹ s⁻¹ | modification rate open state versus closed state [2]: three to seven

SMILES: Cc1cc(N)c2ccccc2[n+]1CCCCCCCCCC[n+]1c(C)cc(N)c2ccccc21 [dequalinium]
apparent affinity for closed channels compared with open channels (CNGA1 channels [3]; ref Rosenbaum et al., 2004): three- to fivefold

SMILES: [Cl][Cd][Cl] [Cd^2+, CdCl2]
time constant τ of current inhibition by Cd2+, closed state (391C CNGA1 channels; 6 μM Cd2+, no cGMP, no blocker): 2.64 ± 0.08 s | effect on cysteine-less wild-type channels (391C CNGA1 channels; 50 μM Cd2+, unpublished data): no effect | recovery of current inhibition (391C CNGA1 channels; unpublished data): 20–40% | time course τ of recovery of current inhibition (391C CNGA1 channels; unpublished data): ~100 s

SMILES: CCCCNc1ccc(C(=O)OCCN(C)C)cc1 [Tetracaine, tetracaine]
apparent affinity in the closed state compared with the open state (CNGA1 channels [3]; ref Fodor et al., 1997b, Ghatpande et al., 2003): ~10^3 times higher

SMILES: CC[N+](CC)(CC)CCSS(C)(=O)=O [MTSTEA]
modification rate open state versus closed state [2]: three to seven

SMILES: C[N+](C)(C)CCSS(C)(=O)=O [MTSET, trimethylammonium ethyl-MTS]
modification rate in the closed state (Kv channels): 1 M⁻¹ s⁻¹ | state-dependent accessibility (modification rate) (Kv channels): ~10^6 M^−1s^−1

SMILES: CS(=O)(=O)SCCN [MTSEA, amino ethyl-MTS]
modification rates in both closed and open state (CNGA1 channels [4]): 10^3–10^4 M^−1s^−1

More lines, main results first:

δ (Woodhull fit, best-fit) ([1]; 1 mM cGMP): −0.44 ± 0.02 | Kd [1, 5]: 0.9 ± 0.2 mM
SMILES: CCCCCCCC[N+](CC)(CC)CC [C8-TEA]

average δ ([1]; average of several patches): −0.40 ± 0.08 | Kd [1, 5]: 31 mM
SMILES: CCC[N+](CC)(CC)CC [C3-TEA]

difference in apparent affinity as compared with C10-TEA ([1]; 50 μM, +80 mV, 1 mM cGMP): 1.8 fold
SMILES: CCCCCCCCCC[N+](C)(C)C [C10-TMA, decyl-trimethyl ammonium]

average δ ([1]; average of several patches): −0.48 ± 0.02 | δ (Woodhull fit, best-fit) ([1]; 1 mM cGMP): −0.53 ± 0.02 | Kd [1, 5]: 5 mM
SMILES: CCCCCC[N+](CC)(CC)CC [C6-TEA, hexyltriethylammonium]

average δ ([1]; average of several patches): −0.40 ± 0.03 | δ (Woodhull fit, best-fit) ([1]; 1 mM cGMP): −0.45 ± 0.02 | Kd [1, 5]: 11 mM
SMILES: CCCC[N+](CC)(CC)CC [C4-TEA]

reduction in current ([1]; 5 mM blocker, +80 mV, 1 mM cGMP): ~35% | average δ ([1]; average of several patches): −0.31 ± 0.04 | Kd [1, 5]: 35 mM
SMILES: CC[N+](CC)(CC)CC [TEA, tetraethylammonium]

Hill coefficient n ([1]; +80 mV, 1 mM cGMP, one patch (Fig. 2 A)): 1.19 ± 0.04 | δ (Woodhull fit, best-fit) ([1]; 1 mM cGMP): −0.44 ± 0.01 | Kd [1, 5]: 0.05 ± 0.01 mM | Kd ([1]; read-out: average KDc, four different patches): 0.0023 ± 0.0006 mM | amplitude for the open state (CNGA1 channel; 5 μM blocker): 2.317 ± 0.002 pA | area of the nonconductive level in current histogram (CNGA1 channel; 5 μM blocker, 5% without blocker): 26% | area of the open state in amplitude histogram (CNGA1 channel; 5 μM blocker, 95% without blocker): 74% | open dwell-time fraction A1 (CNGA1 channel; 25 μM blocker): 0.19 | open dwell-time fraction A2 (CNGA1 channel; 25 μM blocker): 0.81 | open dwell-time fast component τ1 (CNGA1 channel; 25 μM blocker, 0.7 ms in control): ~0.7 ms and 0.6 ms | apparent mean open time of the main (slow) component, τ2 (CNGA1 channel; 25 μM blocker, 12.2 ms in control): 3.74 ms and 3.7 ms
SMILES: CCCCCCCCCC[N+](CC)(CC)CC [C10-TEA, decyltriethyl ammonium]
extent of blockade at subsaturating versus saturating cGMP ([1]; 5 μM blocker, +80 mV): Blockade was larger at subsaturating levels of cGMP | blockade levels under saturating cGMP, cIMP or cAMP ([1]; 15 μM blocker, +80 mV, 16 mM agonist): Blockade levels were larger for cIMP and cAMP
